The target of assay [1] is T1, Adrenergic receptor alpha-2 (Homo sapiens, UniProt P08913+P18825+P18089).
T1 sequence (P08913 whole entry): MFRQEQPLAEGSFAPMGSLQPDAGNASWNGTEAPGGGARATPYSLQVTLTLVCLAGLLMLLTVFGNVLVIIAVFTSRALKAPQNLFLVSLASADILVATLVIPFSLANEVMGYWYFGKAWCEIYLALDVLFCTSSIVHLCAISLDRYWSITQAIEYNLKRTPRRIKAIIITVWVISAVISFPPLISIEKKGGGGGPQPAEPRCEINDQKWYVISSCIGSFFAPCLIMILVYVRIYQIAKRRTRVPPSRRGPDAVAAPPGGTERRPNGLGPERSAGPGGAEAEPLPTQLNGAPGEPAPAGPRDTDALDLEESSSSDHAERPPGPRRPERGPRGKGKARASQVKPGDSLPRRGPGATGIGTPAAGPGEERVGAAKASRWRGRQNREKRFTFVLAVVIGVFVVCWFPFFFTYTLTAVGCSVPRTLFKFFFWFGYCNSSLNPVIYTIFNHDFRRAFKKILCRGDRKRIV
T1 sequence (P18825 whole entry): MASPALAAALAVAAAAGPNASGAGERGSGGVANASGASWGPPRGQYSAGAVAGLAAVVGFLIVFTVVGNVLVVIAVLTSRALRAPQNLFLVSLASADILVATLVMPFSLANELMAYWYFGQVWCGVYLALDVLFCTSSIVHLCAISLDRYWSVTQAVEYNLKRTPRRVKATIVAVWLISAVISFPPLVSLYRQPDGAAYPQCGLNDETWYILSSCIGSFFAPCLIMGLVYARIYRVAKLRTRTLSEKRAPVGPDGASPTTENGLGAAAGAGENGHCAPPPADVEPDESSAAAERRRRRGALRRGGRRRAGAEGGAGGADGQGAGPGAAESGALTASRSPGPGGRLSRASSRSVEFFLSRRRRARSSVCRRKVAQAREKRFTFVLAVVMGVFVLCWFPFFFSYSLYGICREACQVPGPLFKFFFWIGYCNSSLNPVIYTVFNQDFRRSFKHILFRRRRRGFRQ
T1 sequence (P18089 whole entry): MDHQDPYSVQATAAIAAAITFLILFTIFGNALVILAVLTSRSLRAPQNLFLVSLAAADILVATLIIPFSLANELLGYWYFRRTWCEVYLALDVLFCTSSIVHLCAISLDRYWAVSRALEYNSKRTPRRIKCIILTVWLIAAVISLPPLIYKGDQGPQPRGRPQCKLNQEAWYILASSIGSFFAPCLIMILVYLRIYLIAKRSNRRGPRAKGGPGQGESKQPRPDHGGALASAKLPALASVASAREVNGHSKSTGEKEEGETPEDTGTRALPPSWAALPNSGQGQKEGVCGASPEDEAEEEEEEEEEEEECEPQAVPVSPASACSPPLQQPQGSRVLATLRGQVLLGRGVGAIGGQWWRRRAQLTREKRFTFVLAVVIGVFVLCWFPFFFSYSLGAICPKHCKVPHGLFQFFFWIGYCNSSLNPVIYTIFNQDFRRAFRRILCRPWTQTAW
The assay is described as follows: Compound was evaluated for Adrenergic activity against Alpha-2 adrenergic receptor in human platelets. In short, it runs like this: (§1)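 Platelet-rich plasma from drug-free human volunteers (no medication for 10 days) treated with 1 mM aspirin. Inhibitors added at various concentrations 1 min before epinephrine. Read-out is primary-wave aggregation. […] Potency ratio = IC50 of medetomidine / IC50 of analogue.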

Assay [2] is filed under the species Rattus norvegicus. The assay is described as follows: Percent maximal analogue response relative to phenylephrine =100%. The class given is functional. Put shortly:
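Rat aorta (α1) contraction. The maximal response to each analogue is expressed as percent of the maximal response to the reference agonist phenylephrine (phenylephrine = 100%). Mean ± SEM, N = 4.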

Assay [3] in a line: Potency ratio is defined as EC50 (medetomidine) / EC50 (compound).
Assay [4] is described as follows: Potency ratio is defined as IC50(medetomidine)/IC50(compound). Put shortly:
as §1

In assay [5] the target is T1, Adrenergic receptor alpha-2. In words: Compound was tested for Adrenergic activity against Alpha-2 adrenergic receptor from rat aorta. In kind it is tissue-based.
Assay [6] has as its target T2, Adrenergic receptor alpha-1 (Rattus norvegicus, UniProt P15823+P23944+P43140).
T2 sequence (P15823 whole entry): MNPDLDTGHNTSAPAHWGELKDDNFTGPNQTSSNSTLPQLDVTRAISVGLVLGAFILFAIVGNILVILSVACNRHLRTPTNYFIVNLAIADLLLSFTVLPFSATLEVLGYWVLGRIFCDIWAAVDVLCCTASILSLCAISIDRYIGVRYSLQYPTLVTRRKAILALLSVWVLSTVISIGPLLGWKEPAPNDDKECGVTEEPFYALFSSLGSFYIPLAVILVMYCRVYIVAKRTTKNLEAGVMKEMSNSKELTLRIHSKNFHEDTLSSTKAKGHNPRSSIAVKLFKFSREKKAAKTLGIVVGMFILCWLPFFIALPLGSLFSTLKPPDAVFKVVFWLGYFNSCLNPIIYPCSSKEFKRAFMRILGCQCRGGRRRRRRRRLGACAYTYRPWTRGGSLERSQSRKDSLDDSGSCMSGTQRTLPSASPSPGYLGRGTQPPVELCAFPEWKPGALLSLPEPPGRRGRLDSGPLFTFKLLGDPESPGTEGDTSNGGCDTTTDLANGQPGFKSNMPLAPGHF
T2 sequence (P23944 whole entry): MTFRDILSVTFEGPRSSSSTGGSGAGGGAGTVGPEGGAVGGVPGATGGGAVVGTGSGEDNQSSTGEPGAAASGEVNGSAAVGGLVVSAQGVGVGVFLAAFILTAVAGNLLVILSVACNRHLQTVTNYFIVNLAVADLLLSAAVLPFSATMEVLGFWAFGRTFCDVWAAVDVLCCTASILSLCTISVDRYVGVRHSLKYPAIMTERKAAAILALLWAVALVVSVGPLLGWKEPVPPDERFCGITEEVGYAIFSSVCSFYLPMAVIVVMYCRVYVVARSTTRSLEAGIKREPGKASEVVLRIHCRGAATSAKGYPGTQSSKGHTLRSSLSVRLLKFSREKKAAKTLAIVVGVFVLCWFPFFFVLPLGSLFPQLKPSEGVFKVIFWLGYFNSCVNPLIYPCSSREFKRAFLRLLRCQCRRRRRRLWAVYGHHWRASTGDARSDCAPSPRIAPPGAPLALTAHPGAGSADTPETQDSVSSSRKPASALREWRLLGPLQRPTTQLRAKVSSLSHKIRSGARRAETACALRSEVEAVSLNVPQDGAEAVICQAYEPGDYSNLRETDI
T2 sequence (P43140 whole entry): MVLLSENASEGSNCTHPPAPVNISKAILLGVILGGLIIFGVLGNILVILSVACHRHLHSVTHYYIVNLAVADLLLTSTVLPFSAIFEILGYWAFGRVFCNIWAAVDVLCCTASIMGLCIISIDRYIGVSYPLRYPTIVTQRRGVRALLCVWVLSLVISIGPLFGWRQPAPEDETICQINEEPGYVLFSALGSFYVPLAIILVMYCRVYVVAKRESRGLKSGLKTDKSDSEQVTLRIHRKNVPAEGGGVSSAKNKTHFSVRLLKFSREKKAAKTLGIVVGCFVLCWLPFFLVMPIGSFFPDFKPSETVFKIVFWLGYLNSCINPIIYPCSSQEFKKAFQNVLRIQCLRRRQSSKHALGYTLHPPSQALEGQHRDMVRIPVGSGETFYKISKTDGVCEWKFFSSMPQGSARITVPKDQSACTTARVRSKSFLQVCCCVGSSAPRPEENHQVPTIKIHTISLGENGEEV
In words: Compound was evaluated for Adrenergic activity against Alpha-1 adrenergic receptor from rat aorta.

For assay [7], the species on record is Rattus norvegicus. The assay is described as follows: Molar concentration of analogue which shifts concentration curve of phenylephrine to the right by 2-fold (0.3 log units). The class given is functional. In short, it runs like this:
(§2)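 Rat aorta (α1) antagonism. KB is the molar analogue concentration that shifts the phenylephrine concentration-response curve 2-fold (0.3 log units) to the right. Derived by computerized analysis of the concentration-response data.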

The target of assay [8] is Adrenergic receptor alpha-1 (Rattus norvegicus) (UniProt P15823+P23944+P43140). In words: Molar concentration towards Alpha-1 adrenergic receptor which shifts concentration curve of phenylephrine to the right by 2-fold (0.3 log units). Put shortly: as §2

SMILES strings stand for the structures.

As usually defined, the IC50 is the concentration that gives 50% inhibition. Higher therefore signals weaker potency. Consider `CC(C1=NCCN1)c1cccc2ccccc12.Cl` (stereo not given), for which the IC50 in assay [1] amounted to 0.014 nM. The molecule further came in with a Max in the assay filed under Rattus norvegicus [2] of 62%. For the same molecule, the Potency ratio stood at 0.57 in assay [3] and 0.24 in assay [4].
The EC50 is the concentration giving half of the maximal effect. Low values mean a more potent agent, high ones a less potent agent. The molecule `CC(c1c[nH]cn1)c1cccc2ccccc12.Cl` (stereo not given) had an IC50 in assay [5] of 0.0034 nM. Also, the EC50 in assay [6] is 200 nM. The molecule further came in with a Max in the assay filed under Rattus norvegicus [2] of 27%. Further, the results for the Potency ratio in assay [3] and in assay [4] were 1.6 and 0.97, respectively.
In assay [1], `CC(c1ccc2ccccc2c1)c1ncc[nH]1.O=C(O)C(=O)O` (stereo not given) displayed a concentration for half-maximal inhibition (IC50) of 0.61 nM. Also, the KB in the assay filed under Rattus norvegicus [7] came to 1.5e-06 µM. For the same molecule, in assay [4], the Potency ratio stood at 0.0054.
For `Cl.c1ccc2c(Cc3ncc[nH]3)cccc2c1`, the IC50 in assay [1] turned out to be 0.034 nM. The EC50 in assay [6] amounted to 200 nM. This molecule returned a Max in the assay listed under Rattus norvegicus [2] of 56%. Also, the Potency ratio in assay [3] came to 1.6; in assay [4], 0.097.
With `CC(C1=NCCN1)c1ccc2ccccc2c1.Cl` (stereo not given), the IC50 in assay [1] is 0.016 nM. The KB in the assay filed under Rattus norvegicus [7] is 0.26 µM. Besides, the Potency ratio in assay [4] came out at 0.21.
As for `Cc1cccc(C(C)c2c[nH]cn2)c1C.Cl` (stereo not given) [MEDETOMIDINE HYDROCHLORIDE], the EC50 in assay [6] is 310 nM. In the assay filed under Rattus norvegicus [2], this molecule gave a Max of 42%.
With `Cl.c1ccc2c(CC3=NCCN3)cccc2c1` [NAPHAZOLINE HYDROCHLORIDE], the Max in the assay listed under Rattus norvegicus [2] turned out to be 68%.
In assay [1], `CC(c1ccc2ccccc2c1)c1c[nH]cn1.Cl` (stereo not given) had an IC50 of 0.12 nM. Further, the Kb in assay [8] amounted to 68 nM. Besides, in assay [4], the Potency ratio stood at 0.028.
On to `CC(c1ncc[nH]1)c1cccc2ccccc12.Cl` (stereo not given), for which the IC50 in assay [1] is 0.26 nM. The molecule further came in with a Max in the assay listed under Rattus norvegicus [2] of 40%. The Potency ratio in assay [3] worked out at 0.04; in assay [4], 0.013.

The values above are taken from ChEMBL document CHEMBL1125381, “Synthesis and alpha-adrenergic activities of 2- and 4-substituted imidazoline and imidazole analogues” (J Med Chem, 1992).
